By MIC99 is commonly meant the lowest concentration that inhibits either 99% of growth or 99% of the strains tested, depending on the study. Broadly, the CC50 is the concentration at which the toxic effect on the cells reaches its halfway point.

The results in this text go back to ChEMBL document CHEMBL3804769, “Antibacterial Diamines Targeting Bacterial Membranes” (J Med Chem, 2016).

The source made the active and inactive calls. No cut-off for these calls is given here.

Data set [1] deals with Caenorhabditis elegans. As to the kind of experiment: Toxicity in adult L4/juvenile L1 stages of Caenorhabditis elegans N2 assessed as effect on egg development at 64 ug/ml incubated for 96 hrs measured every 12 hrs. The following applies: in vivo. The format is organism-based. A digest of the protocol:
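C. elegans N2 maintained on NGM agar at 22 °C. Compound mixed into molten NGM agar at 64 μg/mL. L4 adults, L1 juveniles and synchronized eggs transferred onto test plates and kept 96 h at 22 °C. Checked every 12 h for death, development and egg production. Gentamicin and […] as controls.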

For data set [2], the system named is Staphylococcus aureus. Nature of the data set: Antibacterial activity against Staphylococcus aureus RN4220 ATCC 35556 in early exponential-phase assessed as lysis of cells at 2 times MIC99 after 30 to 60 mins by transmission electron microscopy. The format is functional, organism-based. A digest of the protocol: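 Cells grown in LB to early exponential phase (OD600 ~0.4). Exposed to 2× MIC99 for 15–60 min, washed twice in phosphate buffer, fixed in 2.5% glutaraldehyde, then imaged by transmission electron microscopy.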

Data set [3] has as its system Pseudomonas aeruginosa. As to the kind of experiment: Antibiofilm activity against Pseudomonas aeruginosa PAO1 ATCC 47085 assessed as dispersal of formed biofilm after 24 hrs by crystal violet staining-based spectrophotometry. The data set is classed as functional, organism-based. A digest of the protocol: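 Biofilms first grown 24 h on peg lids without compound, then washed. Pegs transferred into serially diluted compound in 10% LB-PBS and incubated a further 24 h at 37 °C. Remaining biofilm stained with crystal violet, eluted in ethanol and read at 600 nm. 300 μM EDTA as positive control for dispersal.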

Data set [4] in a line: Selectivity index, ratio of CC50 for human A549 cells to MIC99 for Pseudomonas aeruginosa PAO1 ATCC 47085. The format is toxicity, cell-based. The following applies: read-out: Selectivity Index. A digest of the protocol:
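CC50: HEK293T/17 or A549 cells seeded at 10⁴ per well in DMEM with 10% FBS at 37 °C, 5% CO2. After 24 h, wells PBS-washed and serially diluted compound applied for 48 h, with viability read by MTS and CC50 taken by nonlinear regression. MIC99 by CLSI broth microdilution, overnight at 37 °C without shaking, from three independent tests. SI = CC50/MIC99.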

Data set [5] has as its system Staphylococcus aureus. As to the kind of experiment: Potentiation of kanamycin-induced antibacterial activity against Staphylococcus aureus RN4220 ATCC 35556 assessed as kanamycin MIC at 0.5 times MIC99 after 24 hrs by checkerboard assay (reference value: 16 ug/ml). The format is functional. The conditions noted are these: RN4220 ATCC 35556, 24 h. A digest of the protocol: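 Checkerboard assay: compound serially diluted along one axis of a 96-well plate and antibiotic along the other, in LB. Each well inoculated with 2 × 10⁴ CFU and incubated 24 h at 37 °C. ΣFIC = FIC A + FIC B, where each FIC is the combination MIC99 divided by the MIC99 of that drug alone.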

Data set [6] can be described thus: Selectivity index, ratio of CC50 for HEK293T/17 cells to MIC99 for methicillin-resistant Staphylococcus aureus clinical isolate.
Data set [7] in a line: Cytotoxicity against HEK293T/17 cells after 48 hrs by MTS conversion assay. The format is cell-based, HEK-293T. The following applies: human. A digest of the protocol: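 HEK293T/17 and A549 cells maintained in DMEM with 10% FBS at 37 °C, 5% CO2. Seeded at 10⁴ cells per well; after 24 h, washed with PBS and exposed to serially diluted compound for 48 h. Viability read by MTS conversion. CC50 obtained by nonlinear regression.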

For `Cl.Cl.S=C(NCCCNCCCCCNCCCNC(=S)NCC(c1ccccc1)c1ccccc1)NCC(c1ccccc1)c1ccccc1`, the Activity result in data set [1] is on record as “Non-toxic”. Further, the outcome in data set [2] and in data set [3] was Active. Besides, the selectivity ratio in data set [4] was 8. Also, the MIC99 in data set [5] is 2 µg/mL. Besides, the “Selectivity Index” value in data set [6] stood at 32. The compound further yielded a CC50 at 48 h in data set [7] of 32 µg/mL.
